According to ChEMBL document CHEMBL1143122, “Novel analogs of D-e-MAPP and B13. Part 1: synthesis and evaluation as potential anticancer agents” (Bioorg Med Chem, 2008):

How the values were obtained:
Format in all cases: functional
U-251 = test: Antiproliferative activity against human U251 cells after 48 hrs; details: U-251, 48 h
How it was run: (§1)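 NCI 60-cell-line screen. Lines grown in RPMI 1640 with 5% fetal bovine serum and 2 mM L-glutamine, plated at 5,000–40,000 cells/well according to doubling time, left 24 h at 37 °C in 5% CO2. Drug stocks in DMSO at 400-fold the top final concentration. Five 10-fold dilutions, 10−4 to 10−8 M, incubated 48 h. Growth read spectrophotometrically as net protein; GI50 taken as 50% reduction.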

SK-MEL-5 = test: Antiproliferative activity against human SKMEL5 cells after 48 hrs; details: SK-MEL-5, 48 h, read-out: Log LC50 (the source's name) (converted)
How it was run: (§2)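 NCI 60-cell screen. Cells were grown in RPMI 1640 with 5% FBS and 2 mM L-glutamine, then plated at 5,000–40,000 cells/well according to doubling time and preincubated for 24 h at 37 °C in 5% CO2. Compounds were dissolved in DMSO at 400× the top final concentration and tested at five 10-fold dilutions from 10−4 to 10−8 M for 48 h. Growth was read spectrophotometrically; GI50 is 50% net protein reduction.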

IGROV-1 = test: Antiproliferative activity against human IGROV1 cells after 48 hrs; details: IGROV-1, 48 h, read-out: Log TGI (converted); how it was run: as §2
SK-OV-3 = test: Antiproliferative activity against human SKOV3 cells after 48 hrs; details: SK-OV-3, 48 h; how it was run: as §2
786-0 = test: Antiproliferative activity against human 786-0 cells after 48 hrs; details: 786-0, 48 h; how it was run: as §2
CAKI-1 = test: Antiproliferative activity against human CAKI1 cells after 48 hrs; details: CAKI-1, 48 h; how it was run: as §2
SN12C = test: Antiproliferative activity against human SN12C cells after 48 hrs; how it was run: as §2
TK-10 = test: Antiproliferative activity against human TK10 cells after 48 hrs; details: TK-10, 48 h; how it was run: as §1
UO-31 = test: Antiproliferative activity against human UO31 cells after 48 hrs; details: UO-31, 48 h; how it was run: as §1
PC-3 = test: Antiproliferative activity against human PC3 cells after 48 hrs; details: PC-3, 48 h; how it was run: as §2
DU-145 = test: Antiproliferative activity against human DU145 cells after 48 hrs; details: DU-145, 48 h; how it was run: as §2
[1] = Antiproliferative activity against human NCI-ADR-RES cells after 48 hrs; how it was run: as §2
Hs-578T = test: Antiproliferative activity against human HS578T cells after 48 hrs; how it was run: as §2
BT-549 = test: Antiproliferative activity against human BT549 cells after 48 hrs; details: BT-549, 48 h; how it was run: as §2
T47D = test: Antiproliferative activity against human T47D cells after 48 hrs; how it was run: as §1
HOP-62 = test: Antiproliferative activity against human HOP62 cells after 48 hrs; details: HOP-62, 48 h; how it was run: as §2
NCI-H226 = test: Antiproliferative activity against human NCI-H226 cells after 48 hrs; details: NCI-H226, 48 h; how it was run: as §2
NCI-H23 = test: Antiproliferative activity against human NCI-H23 cells after 48 hrs; details: NCI-H23, 48 h; how it was run: as §2
NCI-H322M = test: Antiproliferative activity against human NCI-H322M cells after 48 hrs; how it was run: as §2
NCI-H460 = test: Antiproliferative activity against human NCI-H460 cells after 48 hrs; details: NCI-H460, 48 h; how it was run: as §2
COLO 205 = test: Antiproliferative activity against human COLO205 cells after 48 hrs; details: COLO 205, 48 h; how it was run: as §2
HCC 2998 = test: Antiproliferative activity against human HCC2998 cells after 48 hrs; details: HCC 2998, 48 h; how it was run: as §2
HT-29 = test: Antiproliferative activity against human HT29 cells after 48 hrs; details: HT-29, 48 h; how it was run: as §2
SW-620 = test: Antiproliferative activity against human SW620 cells after 48 hrs; details: SW-620, 48 h; how it was run: as §1
SF-268 = test: Antiproliferative activity against human SF268 cells after 48 hrs; details: SF-268, 48 h; how it was run: as §2
SF-295 = test: Antiproliferative activity against human SF295 cells after 48 hrs; details: SF-295, 48 h; how it was run: as §2
SNB-75 = test: Antiproliferative activity against human SNB75 cells after 48 hrs; details: SNB-75, 48 h; how it was run: as §2
CCRF-CEM = test: Antiproliferative activity against human CCRF-CEM cells after 48 hrs; how it was run: as §2
[2] = Antiproliferative activity against human […] cells after 48 hrs; how it was run: as §2
[3] = read-out: Log LC50 (the source's name) (converted)

CCCCCCCCCCCCCCN[C@@H](C)[C@H](O)c1ccccc1
GI50 (U-251): 1.82 µM
CC50 (U-251; [3]): 5.89 µM
TGI (U-251; read-out: Log TGI (converted)): 3.24 µM
CC50 (SK-MEL-5): > 100 µM
TGI (IGROV-1): 3.55 µM
GI50 (SK-OV-3): 2.34 µM
CC50 (SK-OV-3; [3]): 9.77 µM
TGI (SK-OV-3; read-out: Log TGI (converted)): 4.79 µM
GI50 (786-0): 1.58 µM
CC50 (786-0; [3]): 5.89 µM
TGI (786-0; read-out: Log TGI (converted)): 3.09 µM
GI50 (CAKI-1): 1.95 µM
CC50 (CAKI-1; [3]): 5.89 µM
TGI (CAKI-1; read-out: Log TGI (converted)): 3.39 µM
GI50 (SN12C): 1.82 µM
LC50 (50% net cell kill) (SN12C): 6.76 µM
TGI (SN12C; read-out: Log TGI (converted)): 3.47 µM
GI50 (TK-10): 2 µM
CC50 (TK-10; [3]): 6.17 µM
TGI (TK-10; read-out: Log TGI (converted)): 3.47 µM
GI50 (UO-31): 1.74 µM
LC50 (UO-31): 6.61 µM
TGI (UO-31; read-out: Log TGI (converted)): 3.39 µM
GI50 (PC-3): 2.04 µM
TGI (PC-3; read-out: Log TGI (converted)): 3.72 µM
GI50 (DU-145): 1.86 µM
CC50 (DU-145; [3]): 6.46 µM
TGI (DU-145; read-out: Log TGI (converted)): 3.47 µM
GI50 [1]: 1.7 µM
TGI ([1]; read-out: Log TGI (converted)): 3.39 µM
GI50 (Hs-578T): 2.19 µM
LC50 (Hs-578T): > 100 µM
TGI (Hs-578T; read-out: Log TGI (converted)): 5.5 µM
GI50 (BT-549): 1.51 µM
LC50 (BT-549): 5.75 µM
TGI (BT-549; read-out: Log TGI (converted)): 2.95 µM
GI50 (T47D): 2.09 µM
CC50 (T47D; [3]): 7.59 µM
TGI (T47D; read-out: Log TGI (converted)): 3.98 µM
GI50 (HOP-62): 1.95 µM
CC50 (HOP-62; [3]): 6.17 µM
TGI (HOP-62; read-out: Log TGI (converted)): 3.47 µM
GI50 (NCI-H226): 1.95 µM
TGI (NCI-H226; read-out: Log TGI (converted)): 3.8 µM
GI50 (NCI-H23): 1.82 µM
CC50 (NCI-H23; [3]): 6.76 µM
TGI (NCI-H23; read-out: Log TGI (converted)): 3.55 µM
GI50 (NCI-H322M): 2.04 µM
CC50 (NCI-H322M; [3]): 6.61 µM
TGI (NCI-H322M; read-out: Log TGI (converted)): 3.72 µM
GI50 (NCI-H460): 1.91 µM
CC50 (NCI-H460; [3]): 6.31 µM
TGI (NCI-H460; read-out: Log TGI (converted)): 3.47 µM
GI50 (COLO 205): 1.74 µM
CC50 (COLO 205; [3]): 6.17 µM
TGI (COLO 205; read-out: Log TGI (converted)): 3.31 µM
GI50 (HCC 2998): 1.82 µM
CC50 (HCC 2998; [3]): 5.75 µM
TGI (HCC 2998; read-out: Log TGI (converted)): 3.24 µM
GI50 (HT-29): 1.86 µM
LC50 (HT-29): 6.76 µM
TGI (HT-29; read-out: Log TGI (converted)): 3.55 µM
GI50 (SW-620): 2.04 µM
LC50 (concentration killing 50% of cells) (SW-620): > 100 µM
GI50 (SF-268): 1.78 µM
LC50 (SF-268): 6.61 µM
TGI (SF-268; read-out: Log TGI (converted)): 3.39 µM
GI50 (SF-295): 1.78 µM
LC50 (SF-295): 6.46 µM
TGI (SF-295; read-out: Log TGI (converted)): 3.39 µM
GI50 (SNB-75): 1.7 µM
CC50 (SNB-75; [3]): 6.61 µM
TGI (SNB-75; read-out: Log TGI (converted)): 3.39 µM
GI50 (CCRF-CEM): 2.4 µM
CC50 (CCRF-CEM; [3]): > 100 µM
TGI (CCRF-CEM; read-out: Log TGI (converted)): 5.13 µM
GI50 [2]: 2 µM
TGI ([2]; read-out: Log TGI (converted)): 3.8 µM
